Source: paper PMC4066874 (Immunity, 2014)
Read-outs that look alike come from different tables or passages of the source. Blank lines part the entries; values can stand above or below the molecule they belong to.

Legend:
[1] = tested on: IL-17 production in Th17 cell cultures; assay: IL-17 production during Th17 cell differentiation in vitro; assay type: cell-based, mouse; settings: for effect on IL-17 production in Th17 cell cultures: Digoxin at 10 μM, TMP778 over a much broader dose range; for concentration at which the inhibitory effect on IL-17 production was lost: Th17 cell-polarizing conditions
[2] = tested on: RORγt occupancy at genomic binding sites; assay: ChIP-seq for RORγt in Th17 cells treated with compound; assay type: cell-based, mouse; settings: for RORγt sites with decreased (lower) ChIP signal: 2.5 μM TMP778, 10 μM TMP920, 96 h
In short: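 Naive CD4+CD62Lhigh CD25− T cells (MACS then FACS sorted) were activated on plate-bound anti-CD3 and anti-CD28 (2 μg/ml each) with IL-6 (20 ng/ml) and TGF-β1 (1 ng/ml), plus IL-23 (10 ng/ml) from 48 h. Test compound (2.5 or 10 μM) or DMSO was present for 96 h. ChIP used anti-RORγt (AFKJS-9), with isotype IgG and RORγt-deficient cells as controls. Sequencing was single-end 36 bp.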

[3] = tested on: experimental autoimmune encephalomyelitis (EAE)
[4] = tested on: primary naïve CD4+ T cells under Th17 cell-polarizing conditions; assay: cell proliferation of naïve CD4+ T cells under Th17 cell-polarizing conditions; settings: not RORγt-dependent
GATA3 protein = GATA3 protein expression in Th17 cells; assay type: cell-based, mouse; settings: Th17 cells treated with compound
[5] = target: T1, RORγt ligand-binding domain (Homo sapiens, UniProt P51449); assay: FRET assay, RORγt ligand-binding domain and cofactor peptide SRC1; assay type: biochemical; settings: read-out: IC50, inhibition of RORγt binding to the SRC1 peptide in the FRET assay
T1 sequence (P51449 263-518 limits assumed): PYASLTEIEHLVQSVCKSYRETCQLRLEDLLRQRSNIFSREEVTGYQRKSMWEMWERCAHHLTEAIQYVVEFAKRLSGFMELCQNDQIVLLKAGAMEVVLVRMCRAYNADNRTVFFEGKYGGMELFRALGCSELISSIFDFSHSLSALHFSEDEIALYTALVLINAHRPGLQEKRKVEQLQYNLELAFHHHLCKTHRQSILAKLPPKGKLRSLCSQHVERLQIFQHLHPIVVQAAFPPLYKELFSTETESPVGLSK

RORγ = target: T2, RORγ (Homo sapiens, UniProt P51449); assay: cell-based nuclear receptor reporter
T2 sequence (P51449 1-518): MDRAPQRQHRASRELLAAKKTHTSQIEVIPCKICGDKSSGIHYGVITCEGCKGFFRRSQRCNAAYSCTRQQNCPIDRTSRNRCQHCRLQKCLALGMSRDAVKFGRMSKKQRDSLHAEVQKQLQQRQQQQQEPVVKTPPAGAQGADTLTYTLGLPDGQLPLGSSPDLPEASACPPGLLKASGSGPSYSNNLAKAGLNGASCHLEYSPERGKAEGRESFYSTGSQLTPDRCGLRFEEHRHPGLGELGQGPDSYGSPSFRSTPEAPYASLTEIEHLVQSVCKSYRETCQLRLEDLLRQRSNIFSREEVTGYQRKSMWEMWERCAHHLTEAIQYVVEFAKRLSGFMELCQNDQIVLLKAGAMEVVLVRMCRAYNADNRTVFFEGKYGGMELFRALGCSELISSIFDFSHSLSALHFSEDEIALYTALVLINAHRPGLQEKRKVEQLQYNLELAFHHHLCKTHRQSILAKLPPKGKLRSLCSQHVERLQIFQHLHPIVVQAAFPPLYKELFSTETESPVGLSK

RORα = target: T3, RORα (Homo sapiens, UniProt P35398); assay: cell-based nuclear receptor reporter
T3 sequence (P35398 1-523): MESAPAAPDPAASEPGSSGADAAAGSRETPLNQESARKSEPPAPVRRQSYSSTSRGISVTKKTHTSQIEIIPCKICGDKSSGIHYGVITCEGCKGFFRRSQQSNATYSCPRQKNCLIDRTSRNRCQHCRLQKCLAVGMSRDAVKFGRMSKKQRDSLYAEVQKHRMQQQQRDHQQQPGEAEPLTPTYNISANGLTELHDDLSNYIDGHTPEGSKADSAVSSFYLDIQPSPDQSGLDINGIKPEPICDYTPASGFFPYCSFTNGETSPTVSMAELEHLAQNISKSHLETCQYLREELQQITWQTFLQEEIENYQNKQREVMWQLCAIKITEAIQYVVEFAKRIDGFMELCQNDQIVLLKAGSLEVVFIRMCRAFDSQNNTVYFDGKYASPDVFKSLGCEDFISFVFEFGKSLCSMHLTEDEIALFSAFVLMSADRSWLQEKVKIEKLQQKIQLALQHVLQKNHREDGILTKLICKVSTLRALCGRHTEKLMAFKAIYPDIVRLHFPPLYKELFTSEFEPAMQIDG

RORβ = target: T4, RORβ (Homo sapiens, UniProt Q92753); assay: cell-based nuclear receptor reporter
T4 sequence (Q92753 1-470): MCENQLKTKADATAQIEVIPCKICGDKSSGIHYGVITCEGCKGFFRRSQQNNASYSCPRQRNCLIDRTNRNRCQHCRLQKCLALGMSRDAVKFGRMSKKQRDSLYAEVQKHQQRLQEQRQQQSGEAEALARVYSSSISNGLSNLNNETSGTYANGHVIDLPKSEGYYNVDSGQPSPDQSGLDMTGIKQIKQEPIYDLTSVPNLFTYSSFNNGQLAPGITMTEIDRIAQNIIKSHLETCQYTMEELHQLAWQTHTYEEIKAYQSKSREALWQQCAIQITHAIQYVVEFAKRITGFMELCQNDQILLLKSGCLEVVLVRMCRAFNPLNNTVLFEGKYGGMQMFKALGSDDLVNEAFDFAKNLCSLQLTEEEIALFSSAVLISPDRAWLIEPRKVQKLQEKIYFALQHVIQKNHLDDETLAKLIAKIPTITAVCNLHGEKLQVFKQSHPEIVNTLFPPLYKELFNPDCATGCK

[6] = target: 22 other nuclear receptors; assay: luciferase assays for 22 other nuclear receptors; assay type: cell-based; settings: read-out: IC50 in luciferase assays for 22 other nuclear receptors
[7] = tested on: IL-17 production in CD4+ T cells; assay: IL-17 production from differentiated Th17 cells; assay type: cell-based, mouse; settings: WT CD4+ T cells, MOG35-55 plus IL-23, 4 days
In short: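 Female C57BL/6 mice (8–12 wk) were immunized s.c. in the flanks with MOG35-55 (100 μg/mouse) in CFA containing M. tuberculosis H37Ra extract. Draining LN cells were restimulated with MOG35-55 and IL-23 plus test compound or DMSO for 4 days. They were then given a 4 h PMA/ionomycin/GolgiStop restimulation, fixed and permeabilized, and stained intracellularly for IL-17 and IFNγ in CD4+ cells. Values are mean ± SD.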

[8] = tested on: CCR6- memory human T cells; assay: transcription in human CCR6- memory T cells; assay type: cell-based
[9] = tested on: primary naïve CD4+ T cells under Th17 cell-polarizing conditions

SMILES: C[C@H]1O[C@@H](O[C@H]2[C@@H](O)C[C@H](O[C@H]3[C@@H](O)C[C@H](O[C@H]4CC[C@@]5(C)[C@H](CC[C@@H]6[C@@H]5C[C@@H](O)[C@]5(C)[C@@H](C7=CC(=O)OC7)CC[C@]65O)C4)O[C@@H]3C)O[C@@H]2C)C[C@H](O)[C@@H]1O [Digoxin, reference compound]
effect on IL-17 production in Th17 cell cultures [1]: specifically inhibited IL-17 production
concentration at which the inhibitory effect on IL-17 production was lost [1]: < 2.5 µM
effect on RORγt binding ([2]; 10 μM Digoxin, 96 h): intermediate
dose that caused mouse death ([3]; per injection, subcutaneous twice daily): > 100 µg
concentration at which toxic effects on cell growth start [4]: > 10 µM

SMILES: CCS(=O)(=O)c1ccc(CC(=O)Nc2cc(Cl)c(-c3ccccc3OC(F)(F)F)c(Cl)c2)cc1 [GSK805]
inhibition of IL-17 production during Th17 cell differentiation ([1]; GSK805 at 0.5 μM, 4 days): comparable inhibition of IL-17 production as TMP778 at 2.5 μM
GATA3 protein expression (GATA3 protein): increased GATA3 protein expression
effect on severity of EAE ([3]; oral, 10 mg/kg daily from day 0): efficiently ameliorate the severity of EAE
Th17 cell responses in the CNS ([3]; oral, 30 mg/kg, day 14): strongly inhibits Th17 cell responses

SMILES: Cc1ccc([C@@H](NC(=O)Cc2ccc3oc([C@@H](O)c4c(C)noc4C)cc3c2)c2ccccc2)c(C)c1 [TMP778]
IC50 [5]: 5 nM
IC50 (RORγ; read-out: IC50 for luciferase activity in RORγ assays): 17 nM
IC50 fold higher for RORα than in RORγ assays (RORα): roughly 100 fold
IC50 (RORα; read-out: IC50 for RORα, luciferase reporter): 1240 nM
IC50 fold higher for RORβ than in RORγ assays (RORβ): roughly 100 fold
IC50 (RORβ; read-out: IC50 for RORβ, luciferase reporter): 1390 nM
IC50 [6]: > 10000 nM
effect on IL-17 production in Th17 cell cultures [1]: efficiently decreased IL-17 production
inhibition of IL-17 production from differentiated Th17 cells [7]: the most potent inhibition
new RORγt binding sites ([2]; 2.5 μM TMP778): 179
new RORγt binding sites as share of peaks observed with compound ([2]; 2.5 μM TMP778): 8.2 % of peaks
RORγt sites with decreased (lower) ChIP signal [2]: 55 % of sites
effect on transcription in population depleted for Th17 cells [8]: no differentially expressed genes with a fold cutoff over 1.5
GATA3 protein expression (GATA3 protein): increased expression of GATA3 protein
concentration at which toxic effects on cell growth start [9]: > 2.5 µM
percentage of IL-17+ T cells in the CNS ([3]; subcutaneous twice daily, day 21 after EAE induction): most strongly reduced the percentage of IL-17^+ T cells in the CNS

IC50 [5]: 30 nM
IC50 (RORγ; read-out: IC50 in RORγ assays): 1100 nM
IC50 [6]: > 10000 nM
SMILES: Cc1ccc(C(NC(=O)Cc2ccc(OCc3c(C)noc3C)cc2)c2ccccc2)c(C)c1 (stereo not shown) [TMP920]
concentration at which the inhibitory effect on IL-17 production was lost [1]: < 2.5 µM
RORγt sites with decreased (lower) ChIP signal [2]: 77 % of sites
concentration at which toxic effects on cell growth start [9]: > 10 µM
